In ChEMBL document CHEMBL1142455, “Synthesis and biological evaluation of immunosuppressive agent DZ2002 and its stereoisomers” (Bioorg Med Chem, 2008):
The source made the active and inactive calls. No cut-off for these calls is given here.

Key:
[1] = Inhibition of rabbit erythrocyte SAHase by DTNB-coupled assay; set-up: species or system Oryctolagus cuniculus
In short: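 SAHase hydrolytic activity was measured by DTNB-coupled assay. Enzyme and compound were preincubated in phosphate buffer, pH 8.0, for 10 min before the reaction was started.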

Splenic lymphocyte = test: Immunosuppressive activity in BALB/c mouse splenic lymphocytes co-cultured with C57BL/6 mouse splenic lymphocytes assessed as inhibition of cell proliferation after 72 hrs by mixed lymphocyte reaction assay; type: functional, cell-based
In short: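 Stimulator BALB/c splenic lymphocytes (1 × 10⁷ cells/mL) were γ-irradiated with ⁶⁰Co for 7 min. They were co-cultured with fresh C57BL/6 splenic responder lymphocytes and compound at 25, 50 or 100 μM in RPMI 1640 with FCS for 72 h at 37 °C under 5% CO₂. Cells were then pulsed with [³H]thymidine for another 24 h to read proliferation.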

[2] = Cytotoxicity against BALB/c mouse splenic lymphocytes co-cultured with C57BL/6 mouse splenic lymphocytes assessed as reduction of cell viability after 72 hrs; type: cell-based, Splenic lymphocyte; conditions: BALB/c and C57BL/6, mouse

COC(=O)[C@H](O)CCn1cnc2c(N)ncnc21
IC50 [1]: 61.3 µM
Activity (Splenic lymphocyte): Active
CC50 at 72 h [2]: > 1000 µM

COC(=O)C(=O)CCn1cnc2c(N)ncnc21
IC50 [1]: 194 µM
Activity (Splenic lymphocyte): Active
CC50 at 72 h [2]: > 1000 µM

COC(=O)[C@@H](O)CCn1cnc2c(N)ncnc21
IC50 [1]: 21.2 µM
Activity (Splenic lymphocyte): Active
CC50 at 72 h [2]: > 1000 µM

COC(=O)C(O)CCn1cnc2c(N)ncnc21 (racemic)
IC50 [1]: 24.4 µM
Activity (Splenic lymphocyte): Active
CC50 at 72 h [2]: > 1000 µM
